Entries after “also recorded” stand apart in the source; their conditions may differ. Where a SMILES comes first, the peptide text is derived from it. [ ]: non-standard residue; d: D form. βAla = NCCC(=O)O

The subject of test [1] is YFP-LID. Description: Shield-dependent degradation of YFP-LID in NIH3T3 cells, flow cytometry. The test is classed as cell-based. The procedure, abridged:
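NIH3T3 cells were stably retrovirally transduced with YFP-FKBP(F36V) plus the 19-residue C-terminal peptide, with IRES-HcRed as infection marker. They were plated at 1 × 10⁵ per well and given vehicle or Shield-1 (1 pM–1 μM, or 1 μM for 24 h), then trypsinised. YFP was read by flow cytometry (typically 10,000 events) against untransduced-cell autofluorescence. Error bars are s.d. from at least two experiments.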
For orientation: A flow cytometer gives signals particle by particle.

The subject of test [2] is YFP-LID. Description: Time course of YFP-LID degradation and recovery in NIH3T3 cells, flow cytometry. In kind it is cell-based. Particulars: NIH3T3, absence of cycloheximide. The procedure, abridged: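 Stably transduced NIH3T3 cells expressing YFP-LID were plated at 1 × 10⁵ cells/well. For degradation, Shield-1 was added and cells were sampled at various times. For recovery, Shield-1 was removed by changing to fresh growth medium containing 5 μM recombinant FKBP(F36V) at set times before analysis. YFP was read by flow cytometry, and the maximum fluorescence was set to 100%.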

For test [3], the system named is YFP-LID fusion proteins in HeLa cells. Description: YFP-LID degradation in transiently transfected HeLa cells. Particulars: 24 hours Shield-1. In kind it is cell-based.
For test [4], the system named is YFP-LID fusion proteins in U2OS cells. Description: YFP-LID degradation in transiently transfected U2OS cells. The test is classed as cell-based. Particulars: 24 hours Shield-1.
The test system of test [5] is YFP. Description: Stability of YFP fused directly to the 19-residue peptide or its truncations. In kind it is cell-based. Particulars: 1 μM Shield-1, 24 h, flow cytometry. The procedure, abridged:
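The 19-residue peptide was fused directly to YFP, without FKBP, and stably transduced into NIH3T3 cells by retrovirus. Cells were plated at 1 × 10⁵ per well, treated with vehicle or 1 μM Shield-1 for 24 h, trypsinised and analysed by flow cytometry (typically 10,000 events). Error bars are s.d. from at least two experiments.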

Test [6] relates to transcription factors fused to LID (Oct4, Klf4, Sox2, Myc, Lin28, Nanog). In kind it is cell-based, human; Nanog mouse. To be noted: 2 μM Shield-1, 24 h, NIH3T3, immunoblot. The procedure, abridged: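 LID was fused to the C-terminus of each of six transcription factors. Each was retrovirally transduced into NIH3T3 cells separately (4 μg/mL polybrene, 4 h, 37 °C; 24–36 h integration) in DMEM with 10% donor bovine serum. Cells got vehicle or 2 μM Shield-1 for 24 h. Lysates were immunoblotted with anti-Oct4, anti-Klf4, anti-HA (Sox2, Myc, Lin28) or anti-Flag (Nanog). α-Tubulin was the loading control; untransduced cells were the reference.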
(A western blot detects proteins with antibodies after separation by electrophoresis.)

Test [7] deals with Oct4-LID. Description: Reprogramming of MEFs. The test is classed as cell-based, murine embryonic fibroblasts. Particulars: 2 μM Shield-1 from day 3 post-infection. The procedure, abridged:
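Fibroblasts came from transgenic mice carrying GFP driven by the Oct4 promoter. They were retrovirally transduced with Sox2, Myc, Klf4 and Oct4-LID, with untagged Oct4 as comparison. Vehicle or 2 μM Shield-1 was added on day 3 post-infection, and alkaline phosphatase staining was done on day 14. GFP-positive cells were moved to fresh feeder layer on day 19 and stained with APC anti-SSEA-1 on day 24.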

Test [8] relates to actin-GFP-LID. Briefly: Depletion of β-actin-AcGFP-LID in NIH3T3 cells, fluorescence microscopy. In kind it is cell-based, human. To be noted: 2 μM Shield-1, 24 hours. The procedure, abridged:
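NIH3T3 fibroblasts were retrovirally co-transduced (4 μg/mL polybrene, 4 h, 37 °C; then 24–36 h in growth medium) with human β-actin fused to Aequorea coerulescens GFP plus LID, and with β-actin-mCherry to mark microfilaments. Cells were cultured ± Shield-1, and green and red actin filaments were imaged by epifluorescence microscopy with a 40x objective.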

The subject of test [9] is YFP-LID. Briefly: Simultaneous use of LID and DD systems in NIH3T3 cells: YFP-LID. The test is classed as cell-based. To be noted: various concentrations of Shield-1, 24 h, flow cytometry and microscopy. The procedure, abridged: (§1)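 NIH3T3 cells stably co-transduced with YFP-LID and DD-mCherry were plated at 1 × 10⁵ cells/well. They were exposed to a range of Shield-1 concentrations for 24 h, then detached with trypsin-EDTA. YFP and mCherry were read in their respective channels by flow cytometry (typically 10,000 events) and by epifluorescence microscopy.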

Test [10] has as its system DD-mCherry. Briefly: Simultaneous use of LID and DD systems in NIH3T3 cells: DD-mCherry. In kind it is cell-based. To be noted: various concentrations of Shield-1, 24 h, flow cytometry and microscopy. The procedure, abridged:
as §1

Test [11] has as its system YFP-FKBP(F36V)-degron-LPLPLP fusions (CL1, CyclinB, encephalomyocarditis virus degron). The test is classed as cell-based. To be noted: NIH3T3, flow cytometry.
Test [12] deals with FKBP domain. Particulars: ref [18],[26]; cited from earlier work.
Test [13] deals with FKBP(F36V) (Homo sapiens, UniProt P62942, F37V). Briefly: Fluorescence polarization competition binding against Fl-SLF. Particulars: polarization signal; Fl-SLF 1 nM, FKBP(F36V) 100 nM. The procedure, abridged: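 Purified FKBP(F36V) and fluorescent Shield-1 analog Fl-SLF were held at fixed concentrations and incubated with a titration of synthetic test peptide. Tracer displacement was read as the decrease in fluorescence polarization.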

The test system of test [14] is FKBP. To be noted: relative to Shield-1; ref [19]; cited from earlier work.

Chain of FKBP(F36V) (P62942 whole entry F37V): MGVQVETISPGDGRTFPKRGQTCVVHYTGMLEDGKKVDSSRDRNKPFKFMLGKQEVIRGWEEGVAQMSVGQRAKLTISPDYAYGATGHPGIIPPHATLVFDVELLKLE

For `CC[C@H](C(=O)N1CCCC[C@H]1C(=O)O[C@H](CCc1ccc(OC)c(OC)c1)c1cccc(OCCN2CCOCC2)c1)c1cc(OC)c(OC)c(OC)c1` [Shield-1], the “YFP fluorescence levels in Shield-treated cells above the background autofluorescence” value in [1] (relative to untransduced NIH3T3 cells, flow cytometry) is 10-20%. The “time for YFP levels to be reduced 50% upon addition of Shield-1” value in [2] came to 45 min. Moreover, the “degradation of YFP-LID fusion proteins” value in test [3] is “could be degraded in transient transfected HeLa and U2OS cells”; in test [4] it was “could be degraded in transient transfected HeLa and U2OS cells”. Further, the “effect of Shield-1 on the stability of YFP-19mer” value in test [5] was “this instability is not affected by Shield-1; also recorded: no effect on the stability of this fusion”. The “degradation of LID-fused transcription factors” value in test [6] is given as “all degraded in a Shield-1 dependent manner”. The “reprogramming to iPS cells of cells expressing Oct4-LID in the presence of Shield-1” value in test [7] is “unable to undergo reprogramming to iPS cells”. Also, the “GFP fluorescence of β-actin-GFP-LID after Shield-1” value in test [8] is listed as “GFP fluorescence was absent”. Moreover, the “YFP-LID level” value in test [9] was “dose-dependent depletion of YFP-LID”. For the same molecule, in test [10], the “mCherry (DD-mCherry) level” value is listed as “simultaneous stabilization of mCherry”. Besides, the “stability of YFP-FKBP-degron-LPLPLP fusions with Shield-1” value in [11] is “an increase in fluorescence was observed”. The “affinity for the FKBP domain” value in [12] is given as “sub-nanomolar”.
Consider `CC(C)C[C@H](NC(=O)[C@H](CC(C)C)NC(=O)[C@@H](NC(=O)[C@@H](NC(=O)CNC(=O)[C@H](CCC(=O)O)NC(=O)[C@H](C)NC(=O)[C@@H](NC(=O)[C@H](CCC(=O)O)NC(=O)[C@H](CCC(=O)O)NC(=O)[C@@H](NC(=O)CNC(=O)[C@H](CCCNC(=N)N)NC(=O)[C@@H](NC(=O)CCN)[C@@H](C)O)C(C)C)C(C)C)C(C)C)C(C)C)C(=O)N[C@@H](CCCNC(=N)N)C(=O)N[C@@H](CCCNC(=N)N)C(=O)N[C@@H](CCCNC(=N)N)C(=O)NCC(=O)N[C@@H](CC(N)=O)C(=O)O` [19-residue peptide] (H-[βAla]TRGVEEVAEGVVLLRRRGN-OH; N-terminus and C-terminus assumed), for which the “displacement of tracer Fl-SLF from FKBP” value in [13] is recorded as “dose-dependent decrease in polarization signal”.
As for `CCC(CC)NC(=O)N1CCCC[C@H]1C(=O)O[C@H](CCc1ccc(OC)c(OC)c1)c1cccc(OCCN2CCOCC2)c1` [Shield-2], the “destabilization of the LID domain” value in test [1] (NIH3T3 cells, compared with Shield-1) is reported as “can also destabilize the LID domain although with slightly reduced potency”. The “binding potency for FKBP” value in test [14] was “less potent binding ligand for FKBP”.

The values are drawn from publication PMC3139708 (Nature chemical biology, 2011).
